# Experimental data published in ChEMBL document CHEMBL4229442, “Anti-acute myeloid leukemia activity of 2-chloro-3-alkyl-1,4-naphthoquinone derivatives through inducing mtDNA damage and GSH depletion” (Bioorg Med Chem, 2018).
# Tests used:
# Type in all cases: functional
# HL-60 [1] = experiment: Cell cycle arrest in human HL60 cells assessed as accumulation at G2/M phase at 6 uM after 48 hrs by propidium iodide staining based flow cytometry (reference value: 6.88%)
# HL-60 [2] = experiment: Cell cycle arrest in human HL60 cells assessed as accumulation at G2/M phase at 9 uM after 48 hrs by propidium iodide staining based flow cytometry (reference value: 6.88%)
# HL-60 [3] = experiment: Induction of mitochondrial membrane potential loss in human HL60 cells assessed as reduction in mean fluorescence intensity at 9 uM after 24 hrs by TMRE probe based flow cytometry relative to control; parameters: scale not given: the % may be the effect or the level left
# How it was run: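 HL-60 cells (5 × 10^5, DMEM + 10% FBS, 37 °C, 5% CO2) treated 12 or 24 h; medium then replaced with fresh medium containing 100 nM TMRE for 30 min at 37 °C, washed three times with PBS pH 7.4. Flow cytometry at 549 nm excitation / 574 nm emission; read-out is mean fluorescence intensity versus untreated control.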
# HL-60 [4] = experiment: Induction of apoptosis in human HL60 cells assessed as late apoptotic/necrotic cells at 9 uM after 24 hrs by Annexin-V-FITC/propidium iodide staining based flow cytometry (reference value: 0.81%)
# How it was run: (§1)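 5×10^5 HL-60 cells in 6-well plates, treated at 3, 6 or 9 µM for 24 or 48 h. Cells were stained with Annexin V-FITC/PI and read by flow cytometry. Early apoptotic cells were taken as Annexin+/PI− and late apoptotic or necrotic cells as Annexin+/PI+.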
# HL-60 [5] = experiment: Induction of apoptosis in human HL60 cells assessed as early apoptotic cells at 3 uM after 24 hrs by Annexin-V-FITC/propidium iodide staining based flow cytometry (reference value: 3.38%); how it was run: as §1
# HL-60 [6] = experiment: Cell cycle arrest in human HL60 cells assessed as accumulation at G2/M phase at 9 uM after 24 hrs by propidium iodide staining based flow cytometry (reference value: 7.2%)
compound,measurement,setting,value
CCC1=C(Cl)C(=O)c2cc(OC)c(OC)c(OC)c2C1=O,Activity,HL-60 [1],27.81%
same,Activity,HL-60 [2],48.63%
same,Activity,HL-60 [3],87%
same,Activity,HL-60 [4],21.9%
same,Activity,HL-60 [5],6.27%
same,Activity,HL-60 [6],12.24%
